Experimental findings from ChEMBL document CHEMBL2417516, “Metallo-β-lactamase inhibitory activity of 3-alkyloxy and 3-amino phthalic acid derivatives and their combination effect with carbapenem” (Bioorg Med Chem, 2013) are described below.

SMILES strings stand for the structures. ≈ marks a conversion by molar mass, not a printed value. Calls of active or inactive are those of the source. No cut-off for these calls is given here. A value given as a limit tells only on which side of the number the result lay.

The target in one assay is Metallo beta-lactamase (Pseudomonas aeruginosa, UniProt Q6TUJ4). The assay is described as follows: Inhibition of carbapenems-resistant Pseudomonas aeruginosa MSC15369 metallo-beta-lactamase IMP1 expressed in Escherichia coli DH5[alpha] using nitrocefin as substrate after 20 mins by spectrophotometry. The procedure, abridged:
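IMP-1 was expressed in E. coli DH5 with 0.5 mM IPTG induction for 3 h at room temperature, and the soluble enzyme was purified from cell extracts on Ni-NTA. Inhibitors were incubated with 1.0 nM IMP-1 for 20 min at room temperature, and IC50 values were determined.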

For assay [1], the system named is Pseudomonas aeruginosa. As to the kind of experiment: Antibacterial activity against mexAB-deleted Pseudomonas aeruginosa KG5002/pMS363 at 50 ug/ml by microbroth dilution method in presence of biapenem. It is filed as functional, organism-based. (Broth dilution looks for growth in wells or tubes with falling amounts of substance.)
Assay [2] relates to Pseudomonas aeruginosa. As to the kind of experiment: Antibacterial activity against Pseudomonas aeruginosa PAO1 pMS363 at 50 ug/ml by microbroth dilution method in presence of biapenem. Format: functional, organism-based.
In assay [3] the test system is Pseudomonas aeruginosa. As to the kind of experiment: Antibacterial activity against Pseudomonas aeruginosa clinical isolates producing IMP-1 by microbroth dilution method in presence of ceftazidime. It is filed as functional, organism-based. The procedure, abridged:
(§1)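 Minimum inhibitory concentrations were determined by broth microdilution following CLSI guidance, with Mueller–Hinton II broth as the test medium.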

The test system of assay [4] is Pseudomonas aeruginosa. The assay is described as follows: Antibacterial activity against Pseudomonas aeruginosa clinical isolates producing IMP-1 by microbroth dilution method in presence of biapenem. It is filed as functional, organism-based. The procedure, abridged: as §1
For assay [5], the system named is Pseudomonas aeruginosa. The assay is described as follows: Antibacterial activity against Pseudomonas aeruginosa clinical isolates producing IMP-1 by microbroth dilution method in presence of meropenem. It is filed as functional, organism-based. Summed up: as §1
In assay [6] the test system is Pseudomonas aeruginosa. The assay is described as follows: Antibacterial activity against Pseudomonas aeruginosa PAO1 pMS363 by microbroth dilution method. It is filed as functional. Summed up: (§2)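 MIC determined by broth microdilution following CLSI guidance, with Mueller–Hinton II broth as the test medium.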
Assay [7] concerns Pseudomonas aeruginosa. The assay is described as follows: Antibacterial activity against mexAB-deleted Pseudomonas aeruginosa KG5002/pMS363 by microbroth dilution method. Format: functional. Summed up:
as §2

Metallo beta-lactamase, sequence (Q6TUJ4 whole entry): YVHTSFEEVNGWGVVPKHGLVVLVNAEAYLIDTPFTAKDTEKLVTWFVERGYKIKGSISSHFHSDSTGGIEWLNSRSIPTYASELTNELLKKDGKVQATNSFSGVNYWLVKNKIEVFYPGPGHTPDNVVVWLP

Consider `O=C(O)c1cccc(OCc2ccccc2)c1C(=O)O`, for which, on Metallo beta-lactamase, the midpoint of inhibition, the IC50, lay at 7.4 µM. This counts as single-digit micromolar.
On the same count and under the same terms, in the case of `CCCCOc1cccc(C(=O)O)c1C(=O)O` it was 5.1 µM.
As for `O=C(O)c1cccc(N2CCC(CO)CC2)c1C(=O)O`, the concentration for half-maximal inhibition (IC50) (usually the concentration that inhibits the measured activity by half) on Metallo beta-lactamase was determined as 2.6 µM. The outcome in the assay on Pseudomonas aeruginosa [1] and with Pseudomonas aeruginosa [2] was Active.
Consider `Nc1cccc(C(=O)O)c1C(=O)O`, for which half-maximal inhibition at Metallo beta-lactamase (IC50) was put at 300 µM.
In turn, `O=C(O)c1cccc(N2CCCC(O)C2)c1C(=O)O` (stereo not given) gave an IC50 at Metallo beta-lactamase of 2.7 µM. In addition, the result in the assay with Pseudomonas aeruginosa [1] and with Pseudomonas aeruginosa [2] was Active.
Turning to `O=C(O)c1cccc(N2CCC(O)CC2)c1C(=O)O`, the Activity result in the assay on Pseudomonas aeruginosa [3], in the assay with Pseudomonas aeruginosa [4] and in the assay with Pseudomonas aeruginosa [5] was “Dose-dependent effect” each time. At Metallo beta-lactamase, this compound gave a half-maximal inhibitory concentration (IC50) of 2.7 µM. Also, the result with Pseudomonas aeruginosa [1] and with Pseudomonas aeruginosa [2] was Active.
At Metallo beta-lactamase, `O=C(O)c1cccc(O)c1C(=O)O` returned an IC50 above 300 µM.
Consider `O=C(O)c1cccc(-c2ccc(O)cc2)c1C(=O)O`, for which half-maximal inhibition against Metallo beta-lactamase (IC50) required 1.55 µM.
Still for that read-out and setting: the figure for `COc1cccc(C(=O)O)c1C(=O)O` is 142 µM.
For `O=C(O)c1cccc(OCCCc2ccccc2)c1C(=O)O`, on Metallo beta-lactamase, inhibition was half-maximal at 1.7 µM (IC50). Further, in the assay on Pseudomonas aeruginosa [1], the outcome was Active. Further, the result in the assay with Pseudomonas aeruginosa [2] was inactive.
`O=C(O)c1cccc(N2CCCC2)c1C(=O)O`: at Metallo beta-lactamase, the half-maximal inhibitory concentration (IC50) stood at 2.8 µM. The result in the assay with Pseudomonas aeruginosa [1] and with Pseudomonas aeruginosa [2] was Active.
On Metallo beta-lactamase, `O=C(O)CCCCOc1cccc(C(=O)O)c1C(=O)O` came in with an IC50 of 18.8 µM. Besides, the outcome in the assay with Pseudomonas aeruginosa [2] was Active.
As to `CCCCNc1cccc(C(=O)O)c1C(=O)O`, on Metallo beta-lactamase, the IC50 was 13.1 µM.
At Metallo beta-lactamase, `O=C(O)c1cccc(N2CCC(CCO)CC2)c1C(=O)O` showed an IC50 of 25.6 µM. Besides, the result with Pseudomonas aeruginosa [1] and in the assay on Pseudomonas aeruginosa [2] was Active.
`COC1CCN(c2cccc(C(=O)O)c2C(=O)O)CC1` had an IC50 against Metallo beta-lactamase of 3.7 µM. The result in the assay on Pseudomonas aeruginosa [1] and in the assay with Pseudomonas aeruginosa [2] was Active.
As for `O=C(O)c1cccc(N2CCCCC2)c1C(=O)O`, the midpoint of inhibition against Metallo beta-lactamase, the IC50, lay at 10.8 µM. Besides, the result with Pseudomonas aeruginosa [1] and with Pseudomonas aeruginosa [2] was Active.
`O=C(O)c1cccc(N2CCCC(CO)C2)c1C(=O)O` (stereo not given) registered an IC50 at Metallo beta-lactamase of 2.1 µM. For the same compound, the outcome with Pseudomonas aeruginosa [1] and in the assay on Pseudomonas aeruginosa [2] was Active.
`O=C(O)c1cccc(OCCCO)c1C(=O)O` came in with an IC50 on Metallo beta-lactamase of 21.4 µM. Besides, the result in the assay with Pseudomonas aeruginosa [1] and in the assay with Pseudomonas aeruginosa [2] was Active.
Take `O=C(O)c1cccc(N2CCC(O)(c3ccccc3)CC2)c1C(=O)O`: the concentration for half-maximal inhibition (IC50) on Metallo beta-lactamase is 2.3 µM. The result with Pseudomonas aeruginosa [1] and with Pseudomonas aeruginosa [2] was Active.
Compound `O=C(O)c1cccc(OCCO)c1C(=O)O` gave a half-maximal inhibitory concentration (IC50) against Metallo beta-lactamase of 47.8 µM. The outcome in the assay with Pseudomonas aeruginosa [1] and in the assay with Pseudomonas aeruginosa [2] was Active.
Take `C[C@@H](O)[C@H]1C(=O)N2C(C(=O)[O-])=C(SC3Cn4cnc[n+]4C3)[C@H](C)[C@H]12` (stereo not given in full) [BIAPENEM]: the minimal inhibitory concentration (MIC) in the assay on Pseudomonas aeruginosa [6] and against Pseudomonas aeruginosa [7] was 64 mg/L (≈ 183 µM) each time.
On to `CN(C)c1cccc(C(=O)O)c1C(=O)O`, for which half-maximal inhibition against Metallo beta-lactamase (IC50) required 94.5 µM. Also, the outcome in the assay on Pseudomonas aeruginosa [1] and with Pseudomonas aeruginosa [2] was Active.
In turn, `O=C(O)c1cccc(OCCCC2CCCCC2)c1C(=O)O` displayed an IC50 against Metallo beta-lactamase of 2 µM. Moreover, in the assay with Pseudomonas aeruginosa [2], the result was inactive.
